Calls of active or inactive are those of the source. The rule behind the calls is not given here.
What was measured:
[1] = biological target: Cannabinoid receptor 2 (Mus musculus) (UniProt P47936); assay: Agonist activity at CB2R in LPS induced mouse BV2 cells assessed as increase in IL-10 secretion at 10 uM preincubated with CB2R antagonist, SR144528 for 15 mins followed by compound additon for 30 mins after LPS stimulation for 4 hrs by ELISA; format: cell-based; settings: BV-2, time 270.0 min
In short: (§1)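 BV-2 murine microglia grown in high-glucose DMEM with 10% FBS. Treatments in FBS-free medium: test agonist 10 μM for 30 min, then LPS 5 μg/ml for 4 h; SR144528 10 μM given 15 min before agonist. DMSO ≤0.1% final. Medium spun 10 min at 1000×g; IL-1β, IL-6, IL-10 quantified by ELISA; three independent experiments in duplicate.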

[2] = biological target: Cannabinoid receptor 2 (Mus musculus) (UniProt P47936); assay: Agonist activity at CB2R in LPS induced mouse BV2 cells assessed as reduction in IL-1beta secretion at 10 uM preincubated with CB2R antagonist, SR144528 for 15 mins followed by compound additon for 30 mins after LPS stimulation for 4 hrs by ELISA; format: cell-based; settings: BV-2, time 270.0 min; in short: as §1
[3] = tested on: Mus musculus; assay: Antinociceptive activity in CD-1 albino mouse model of oxaliplatin-induced neuropathic pain assessed as decrease in pain-related behaviour at 10 mg/kg, po pretreated with CB2R antagonist, SR144528 for 15 mins before compound addition treated on day 15 post oxaliplatin treatment and measured after 15 to 75 mins post dose by cold plate test; format: functional, organism-based; settings: time 15-75 min
In short: (§2)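 Male CD-1 mice (22-25 g) given oxaliplatin 2.4 mg/kg i.p. in 5% glucose on days 1-2, 5-9, 12-14; tested day 15. Compound in 1% carboxymethylcellulose orally at 5, 10, 20, 50 mg/kg. Cold plate licking latency at 15, 30, 45, 60, 75 min post dose. Selective CB1R and CB2R antagonists co-tested. 16 mice per treatment across 2 sessions; one-way ANOVA with Bonferroni.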

[4] = biological target: T1, Cannabinoid receptor 1 (Homo sapiens, UniProt P21554); assay: Agonist activity at human CB1R expressed in CHO cell membranes after 90 mins by [35S]GTPgammaS assay; format: functional, Membrane
In short: (§3)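 In-house CHO membranes expressing hCB1 or hCB2 (10 µg) in 50 mM Tris-HCl, 3 mM MgCl2, 0.2 mM EDTA, 100 mM NaCl, 0.5% fatty-acid-free BSA, pH 7.4, with 10 μM GDP and 0.1 nM [35S]GTPγS. Incubated 90 min at 30 °C; antagonist pre-incubated 30 min. Nonspecific binding with 10 μM GTPγS; bound label by filtration and counting; ≥3 experiments in triplicate.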

[5] = tested on: Mus musculus; assay: In vivo agonist activity at CB1R in C57BL/6J mouse assessed as functional CB1R level in brain at 10 mg/kg, ip after 20 days by [35S]GTPgammaS assay; format: organism-based; settings: time 20.0 day
In short: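 After 20 days of EAE treatment, half-brain membranes (20 µg) pre-incubated 30 min at 37 °C with adenosine deaminase 0.5 units/mL, 30 μM GDP, 0.2 nM [35S]GTPγS at pH 7.4. Stimulated by CP55,940 1 μM, SR141716A 1 μM, both, or vehicle for 1 h at 30 °C; nonspecific with 10 μM GTPγS; expressed as % of vehicle control.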

[6] = biological target: Cannabinoid receptor 1 (Rattus norvegicus) (UniProt P20272); assay: Agonist activity at CB1R in Sprague-Dawley rat hippocampal synaptosomes assessed as inhibition of 4-AP evoked glutamate release at 1 uM preincubated for 8 mins followed by 4-AP addition by HPLC analysis; format: subcellular; settings: Hippocampus
In short: (§4)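 Rat (male Sprague Dawley, 200-250 g) hippocampal synaptosomes from Percoll gradient, superfused at 37 °C (0.5 ml/min); 4-AP 600 μM for 2 min. Compounds and antagonists (SR141716A, SR144528, 1 μM) added 8 min before 4-AP and kept during it; basal effects tested by 2-min exposure alone. Endogenous glutamate by HPLC as pmol/mg protein; overflow = stimulated minus basal in control chambers; n = 3–9, triplicate.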

[7] = biological target: Cannabinoid receptor 1 (Rattus norvegicus) (UniProt P20272); assay: Agonist activity at CB1R in Sprague-Dawley rat hippocampal synaptosomes assessed as inhibition of 4-AP evoked glutamate release at 10 uM preincubated for 8 mins followed by 4-AP addition in presence of 1 to 3 uM CB1R antagonist, SR141716A by HPLC analysis; format: subcellular; settings: Hippocampus; in short: as §4
[8] = tested on: Mus musculus; assay: Antinociceptive activity in CD-1 albino mouse model of oxaliplatin-induced neuropathic pain assessed as decrease in pain-related behaviour by measuring efficacy onset and time duration at 5 to 50 mg/kg, po treated on day 15 post oxaliplatin treatment and measured after 15 to 75 mins post dose by cold plate test; format: functional; settings: dose 5-50 mg/kg; time 15-75 min; in short: as §2
[9] = biological target: T1, Cannabinoid receptor 1; assay: Antagonist activity at human CB1R expressed in CHO cell membranes preincubated for 30 mins followed by GTPgammaS addition and measured after 90 mins by [35S]GTPgammaS assay; format: functional, Membrane; in short: as §3
[10] = biological target: T2, Cannabinoid receptor 2 (Homo sapiens, UniProt P34972); assay: (§5) Competitive antagonist activity at human CB2R expressed in CHO cell membranes assessed as rightward shift of N-cycloheptyl-1,2-dihydro-5-bromo-1-(4-fluoro benzyl)-6-methyl-2-oxo-pyridine-3-carboxamide-induced GTPgammaS binding by measuring fold change in N-cycloheptyl-1,2-dihydro-5-bromo-1-(4-fluoro benzyl)-6-methyl-2-oxo-pyridine-3-carboxamide EC50 at 1000 nM preincubated with compound for 30 mins followed by GTPgammaS addition and measured after 90 mins by [35S]GTPgammaS assay; format: functional; settings: Membrane, time 120.0 min
In short: (§6)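 hCB2 CHO membranes in GTPγS buffer (10 μM GDP, 0.1 nM [35S]GTPγS, pH 7.4) pre-incubated 30 min with antagonist at 300 nM or 1 µM, then agonist or inverse agonist concentration series, 90 min at 30 °C. EC50 and Emax reported with 95% CI; Schild analysis; controls CP55,940 100 nM and AM630 1 μM; ≥3 experiments in triplicate.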

[11] = biological target: T2, Cannabinoid receptor 2; assay: Competitive antagonist activity at human CB2R expressed in CHO cell membranes assessed as N-cycloheptyl-1,2-dihydro-5-bromo-1-(4-fluoro benzyl)-6-methyl-2-oxo-pyridine-3-carboxamide Emax at 100 nM preincubated with compound for 30 mins followed by GTPgammaS addition and measured after 90 mins by [35S]GTPgammaS assay (reference value: 210%); format: functional; settings: Membrane, filed as antagonist, time 120.0 min
[12] = biological target: T2, Cannabinoid receptor 2; assay: (§7) Non-competitive antagonist activity at human CB2R expressed in CHO cell membranes assessed as N-cycloheptyl-1,2-dihydro-1-(4-fluorobenzyl)-6-methyl-2-oxo-5-phenyl-pyridine-3-carboxamide Emax at 300 nM preincubated with compound for 30 mins followed by GTPgammaS addition and measured after 90 mins by [35S]GTPgammaS assay (reference value: -49.9%); format: functional; settings: Membrane, filed as antagonist, time 120.0 min
In short: (§8)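 hCB2 membranes from stably transfected CHO cells (10 µg) pre-incubated 30 min with antagonist, then an inverse-agonist concentration series added. Buffer: 50 mM Tris-HCl, 3 mM MgCl2, 0.2 mM EDTA, 100 mM NaCl, 0.5% fatty-acid-free BSA, pH 7.4, with 10 µM GDP and 0.1 nM [35S]GTPγS. Incubated 90 min at 30 °C, then filtered. Non-specific binding measured with 10 µM GTPγS. Emax given with 95% CI; at least 3 experiments, each in triplicate.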

[13] = biological target: T2, Cannabinoid receptor 2; assay: as §7, with “1000” for “300”; format: functional; settings: Membrane, filed as antagonist, time 120.0 min; in short: as §8
[14] = biological target: T2, Cannabinoid receptor 2; assay: as §5, with “300” for “1000”; format: functional; settings: Membrane, time 120.0 min; in short: as §6
[15] = biological target: T2, Cannabinoid receptor 2; assay: Antagonist activity at human CB2R expressed in CHO cell membranes preincubated for 30 mins followed by GTPgammaS addition and measured after 90 mins by [35S]GTPgammaS assay; format: functional, Membrane; in short: as §3

T2 sequence (P34972 whole entry): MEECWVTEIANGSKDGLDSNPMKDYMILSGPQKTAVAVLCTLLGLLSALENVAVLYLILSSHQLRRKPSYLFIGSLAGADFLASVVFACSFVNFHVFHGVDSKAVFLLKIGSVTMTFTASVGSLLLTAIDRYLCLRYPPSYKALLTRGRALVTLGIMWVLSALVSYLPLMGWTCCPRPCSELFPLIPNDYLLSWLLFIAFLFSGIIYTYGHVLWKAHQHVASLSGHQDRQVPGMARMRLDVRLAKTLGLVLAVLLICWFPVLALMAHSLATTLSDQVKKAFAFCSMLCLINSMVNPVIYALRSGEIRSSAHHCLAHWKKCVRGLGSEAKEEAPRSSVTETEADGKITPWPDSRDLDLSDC
T1 sequence (P21554 whole entry): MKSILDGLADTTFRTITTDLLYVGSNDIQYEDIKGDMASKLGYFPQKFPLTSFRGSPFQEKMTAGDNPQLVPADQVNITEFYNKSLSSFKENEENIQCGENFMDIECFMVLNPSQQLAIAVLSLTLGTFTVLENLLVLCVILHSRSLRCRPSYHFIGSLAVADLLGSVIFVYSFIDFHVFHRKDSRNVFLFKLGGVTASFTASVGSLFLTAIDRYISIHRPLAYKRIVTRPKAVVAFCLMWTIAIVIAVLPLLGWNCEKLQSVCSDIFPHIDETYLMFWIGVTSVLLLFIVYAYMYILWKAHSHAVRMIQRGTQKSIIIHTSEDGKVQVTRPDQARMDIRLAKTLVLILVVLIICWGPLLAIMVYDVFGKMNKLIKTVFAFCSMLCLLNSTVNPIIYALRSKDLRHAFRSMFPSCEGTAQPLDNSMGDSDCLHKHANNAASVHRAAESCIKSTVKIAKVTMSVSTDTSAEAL
Chain of Cannabinoid receptor 1 (Rattus norvegicus) (P20272 whole entry, the tested form may be a part): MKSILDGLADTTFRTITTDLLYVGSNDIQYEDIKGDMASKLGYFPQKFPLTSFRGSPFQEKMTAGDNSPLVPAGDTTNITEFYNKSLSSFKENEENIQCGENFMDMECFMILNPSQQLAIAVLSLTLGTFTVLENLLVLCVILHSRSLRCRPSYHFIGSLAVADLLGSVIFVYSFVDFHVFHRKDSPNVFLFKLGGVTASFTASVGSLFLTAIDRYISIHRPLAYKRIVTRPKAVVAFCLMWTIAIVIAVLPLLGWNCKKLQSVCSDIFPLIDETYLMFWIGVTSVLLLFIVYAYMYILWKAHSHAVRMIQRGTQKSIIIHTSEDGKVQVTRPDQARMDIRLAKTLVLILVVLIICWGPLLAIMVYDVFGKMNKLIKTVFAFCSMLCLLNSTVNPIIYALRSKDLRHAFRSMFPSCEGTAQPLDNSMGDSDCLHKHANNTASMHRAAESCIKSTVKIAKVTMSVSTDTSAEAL
Chain of Cannabinoid receptor 2 (Mus musculus) (P47936 whole entry): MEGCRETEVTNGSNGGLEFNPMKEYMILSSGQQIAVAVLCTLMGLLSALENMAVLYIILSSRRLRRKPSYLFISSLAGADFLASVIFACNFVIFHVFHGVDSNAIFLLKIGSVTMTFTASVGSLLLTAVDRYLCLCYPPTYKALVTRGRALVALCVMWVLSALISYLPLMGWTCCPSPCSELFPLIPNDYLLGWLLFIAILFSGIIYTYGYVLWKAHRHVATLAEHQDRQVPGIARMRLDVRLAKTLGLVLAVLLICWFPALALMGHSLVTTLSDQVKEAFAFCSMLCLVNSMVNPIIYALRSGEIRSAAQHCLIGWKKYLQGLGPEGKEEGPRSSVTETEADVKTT

SMILES	Activity [1]	Activity [2]	Activity [3]	EC50 [4] [nM]	Activity [5]	Activity [6]	Activity [7]	Time [8] [min]	EC50 [9] [nM]	fold change (FC) [10]	Emax [11] [%]	Emax [12] [%]	Emax [13] [%]	fold change (FC) [14]	EC50 [15] [nM]
Cc1c(Br)cc(C(=O)NC2CCCCCC2)c(=O)n1Cc1ccc(F)cc1	inactive	inactive	inactive	56.1	inactive	inactive	inactive	15	–	–	–	–	–	–	–
COc1ccc(-c2cc(C(=O)NC3CCCCCC3)c(=O)n(Cc3ccc(F)cc3)c2C)cc1	–	–	–	–	–	–	–	–	270	70	219	-28.6	-24.9	19	170
